The source made the active and inactive calls.
Tests used:
RAW264.7 [1] = experiment: Antiinflammatory activity against mouse RAW264.7 cells assessed as inhibition of LPS-induced iNOS mRNA expression incubated for 8 hrs in presence of LPS by qRT-PCR analysis; format: functional, cell-based; details: dose 0.31-20 µM
Summary of the method: (§1)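 RAW 264.7 cells are grown 12 h in six-well plates, then exposed to LPS (100 ng/ml) plus compound for 8 h. Reverse transcription is followed by SYBR Green qPCR with GAPDH as internal control. Relative expression is calculated by 2^-ΔΔCT versus the untreated control. Mean + SD from three independent experiments.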

RAW264.7 [2] = experiment: Antiinflammatory activity against mouse RAW264.7 cells assessed as inhibition of LPS-induced COX2 mRNA expression incubated for 8 hrs in presence of LPS by qRT-PCR analysis; format: functional, cell-based; details: dose 0.31-20 µM; summary of the method: as §1
RAW264.7 [3] = experiment: Antiinflammatory activity against mouse RAW264.7 cells assessed as inhibition of LPS-induced IL-6 production measured after 24 hrs in presence of LPS by ELISA; format: functional, cell-based; details: dose 0.31-20 µM
Summary of the method: (§2)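 RAW 264.7 cells are seeded at 2 × 10^5 per well, grown 12 h, and given 100 ng/mL LPS with compound at 0.31 to 20 μM for 24 h. Supernatant IL-1β and IL-6 are quantified by ELISA. Mean + SD, n = 3.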

RAW264.7 [4] = experiment: Antiinflammatory activity against mouse RAW264.7 cells assessed as inhibition of LPS-induced IL-1 beta production measured after 24 hrs in presence of LPS by ELISA; format: functional, cell-based; details: dose 0.31-20 µM; summary of the method: as §2
RAW264.7 [5] = experiment: Inhibition of PI3K/Akt signaling in mouse RAW264.7 cells assessed as inhibition of LPS-induced Akt phosphorylation by measuring increase in Akt level at 1.25 uM in presence of LPS by western blot analysis; format: cell-based
Summary of the method: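 Lysates of LPS-stimulated RAW 264.7 cells (20–30 μg protein) are run on 10% SDS-PAGE, blotted, blocked with 5% milk, probed overnight at 4 °C (1:5,000), then detected with HRP secondary and ECL. Actin, GAPDH or H3 (nuclear fraction) serve as loading controls, with densitometry ratios. Blots are representative of three independent experiments; mean + SD (n = 3).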

Mus musculus [6] = experiment: Antiinflammatory activity against DSS-induced colitis C57BL/6 mouse model assessed as attenuation of colon length shortening at 50 mg/kg, ip administered for 7 days; format: functional, organism-based; details: time 7.0 day
Summary of the method: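 Male C57BL/6 mice, 6 weeks old, 5 per group, given 3.5% DSS in drinking solution with intraperitoneal drug in saline/castor oil/ethanol/DMSO (70:10:15:5) daily for 7 days. Colons are photographed after sacrifice by cervical dislocation for gross assessment.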

Mus musculus [7] = experiment: Antiinflammatory activity against DSS-induced colitis C57BL/6 mouse assessed as decrease in IL-1beta level in colon at 25 mg/kg, ip administered for 7 days; format: functional, organism-based; details: time 7.0 day
Summary of the method: (§3)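 Male C57BL/6 mice, 6 weeks old, 5 per group, given 3.5% DSS solution plus daily intraperitoneal drug (100 μL, in saline/castor oil/ethanol/DMSO 70:10:15:5) for 7 days. Colons collected after sacrifice. IL-1β is normalised per milligram of colonic protein. p-IκB-α and p-p65 in colonic protein are measured by Western blot. Bars give mean + SD.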

Mus musculus [8] = experiment: Antiinflammatory activity against DSS-induced colitis C57BL/6 mouse assessed as decrease in p-IkB alpha level in colon at 50 mg/kg, ip administered for 7 days by western blot analysis; format: functional, organism-based; details: time 7.0 day; summary of the method: as §3
Mus musculus [9] = experiment: Antiinflammatory activity against DSS-induced colitis C57BL/6 mouse model assessed as reduction in scores of stool consistency and bleeding at 25 to 100 mg/kg, ip administered for 7 days by immunohistochemistry analysis; format: functional, organism-based; details: dose 25-100 mg/kg, time 7.0 day

C[C@]12CC[C@H]3[C@@H](CC=C4C[C@@H](O)CC[C@@]43C)[C@@H]1CC[C@@H]2C(=O)n1ccnc1
active: Activity (RAW264.7 [1]) Dose-Dependent Effect | Activity (RAW264.7 [2]) Dose-Dependent Effect | Activity (RAW264.7 [3]) Dose-Dependent Effect | Activity (RAW264.7 [4]) Dose-Dependent Effect | inhibition (RAW264.7 [5]) | Activity (Mus musculus [6]) | Activity (Mus musculus [7]) | Activity (Mus musculus [8]) | Activity (Mus musculus [9])

— ChEMBL document CHEMBL4842317, “Discovery of novel 3-hydroxyandrosta-5,7-Diene-17-Carboxylic acid derivatives as anti-inflammatory bowel diseases (IBD) agents” (Eur J Med Chem, 2021)
